# Laboratory results taken from ChEMBL document CHEMBL4052815, “Amphiphilic Modulation of Glycosylated Antitumor Ether Lipids Results in a Potent Triamino Scaffold against Epithelial Cancer Cell Lines and BT474 Cancer Stem Cells” (J Med Chem, 2017).
# Active and inactive are the calls of the source. The calls are words filed in the database; no cut-off is given here.
# Experiments:
# JIMT-1 [1] = experiment: Cytotoxicity against human JIMT1 cells assessed as decrease in cell viability after 48 hrs by MTS assay; format: functional; conditions: JIMT-1, 48 h
# Outline: (§1)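 Cells grown at 37 °C, 5% CO2, with 10% FBS and penicillin/streptomycin: MDA-MB-231, JIMT1 and DU145 in DMEM, PC3 in F12K, BT474 in Hybricare, MiaPaCa2 in DMEM plus 2.5% horse serum. Cells (7500–9000/well) were plated for 24 h, then exposed to 0–20 µM for 48 h. MTS was added for 1–4 h and OD490 read, blank-subtracted, relative to vehicle. CC50 was read from plots; mean ± SD, six independent determinations.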
# MDA-MB-231 [2] = experiment: Cytotoxicity against human MDA-MB-231 cells assessed as decrease in cell viability after 48 hrs by MTS assay; format: functional; conditions: MDA-MB-231, 48 h; outline: as §1
# BT-474 [3] = experiment: Cytotoxicity against human BT474 cells assessed as decrease in cell viability after 48 hrs by MTS assay; format: functional; conditions: BT-474, 48 h; outline: as §1
# MIA PaCa-2 [4] = experiment: Cytotoxicity against human MIAPaCa2 cells assessed as decrease in cell viability after 48 hrs by MTS assay; format: functional; conditions: MIA PaCa-2, 48 h; outline: as §1
# DU-145 [5] = experiment: Cytotoxicity against human DU145 cells assessed as decrease in cell viability after 48 hrs by MTS assay; format: functional; conditions: DU-145, 48 h; outline: as §1
# PC-3 [6] = experiment: Cytotoxicity against human PC3 cells assessed as decrease in cell viability after 48 hrs by MTS assay; format: functional; conditions: PC-3, 48 h; outline: as §1
# BT-474 [7] = experiment: Cytotoxicity against human BT474 cells assessed as cell viability at 4 to 10 uM after 48 hrs by MTS assay relative to control; format: functional; outline: as §1
# PC-3 [8] = experiment: Cytotoxicity against human PC3 cells assessed as cell viability at 4 to 10 uM after 48 hrs by MTS assay relative to control; format: functional; outline: as §1
# MIA PaCa-2 [9] = experiment: Cytotoxicity against human MIAPaCa2 cells assessed as cell viability at 4 to 10 uM after 48 hrs by MTS assay relative to control; format: functional; outline: as §1
# JIMT-1 [10] = experiment: Cytotoxicity against human JIMT1 cells assessed as cell viability at 4 to 10 uM after 48 hrs by MTS assay relative to control; format: functional; outline: as §1
# DU-145 [11] = experiment: Cytotoxicity against human DU145 cells assessed as cell viability at 4 to 10 uM after 48 hrs by MTS assay relative to control; format: functional; outline: as §1
# MDA-MB-231 [12] = experiment: Cytotoxicity against human MDA-MB-231 cells assessed as cell viability at 4 to 10 uM after 48 hrs by MTS assay relative to control; format: functional; outline: as §1
# MDA-MB-453 [13] = experiment: Cytotoxicity against human MDA-MB-453 cells assessed as decrease in cell viability at 6 uM after 48 hrs by MTS assay relative to control; format: functional
# MDA-MB-468 [14] = experiment: Cytotoxicity against human MDA-MB-468 cells assessed as decrease in cell viability at 6 uM after 48 hrs by MTS assay relative to control; format: functional
# MDA-MB-231 [15] = experiment: Cytotoxicity against human MDA-MB-231 cells assessed as decrease in cell viability at 6 uM after 48 hrs by MTS assay relative to control; format: functional
# BT-549 [16] = experiment: Cytotoxicity against human BT549 cells assessed as decrease in cell viability at 6 uM after 48 hrs by MTS assay relative to control; format: functional
# Hs-578T [17] = experiment: Cytotoxicity against human Hs 578T cells assessed as decrease in cell viability at 6 uM after 48 hrs by MTS assay relative to control; format: functional
# [18] = Cytotoxicity against human U87 cells assessed as cell viability at 4 to 8 uM after 48 hrs by MTS assay relative to control; format: functional, U-87MG ATCC
# Outline: (§2)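 Exponentially growing cells (7500–9000/well) were seeded for 24 h, then given compound at 0–20 µM for a further 48 h. MTS reagent (20% v/v) was added for 1–4 h and OD490 read. Blanks were cell-free media wells, and viability was expressed relative to vehicle controls. CC50 was read from viability plots; mean ± SD of six independent determinations.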
# U-251 [19] = experiment: Cytotoxicity against human U251 cells assessed as cell viability at 4 to 8 uM after 48 hrs by MTS assay relative to control; format: functional; outline: as §2
# A2780S [20] = experiment: Cytotoxicity against human A2780S cells assessed as cell viability at 4 to 8 uM after 48 hrs by MTS assay relative to control; format: functional; outline: as §2
# [21] = Cytotoxicity against human A2780C/P cells assessed as cell viability at 4 to 8 uM after 48 hrs by MTS assay relative to control; format: functional; outline: as §2
# MDA-MB-453 [22] = experiment: Cytotoxicity against human MDA-MB-453 cells assessed as decrease in cell viability after 48 hrs by MTS assay; format: functional; conditions: MDA-MB-453, 48 h
# MDA-MB-468 [23] = experiment: Cytotoxicity against human MDA-MB-468 cells assessed as decrease in cell viability after 48 hrs by MTS assay; format: functional; conditions: MDA-MB-468, 48 h
# BT-549 [24] = experiment: Cytotoxicity against human BT549 cells assessed as decrease in cell viability after 48 hrs by MTS assay; format: functional; conditions: BT-549, 48 h
# Hs-578T [25] = experiment: Cytotoxicity against human Hs 578T cells assessed as decrease in cell viability after 48 hrs by MTS assay; format: functional
# [26] = Cytotoxicity against human U87 cells assessed as decrease in cell viability after 48 hrs by MTS assay; format: functional, U-87MG ATCC; conditions: U-87 MG; outline: as §2
# U-251 [27] = experiment: Cytotoxicity against human U251 cells assessed as decrease in cell viability after 48 hrs by MTS assay; format: functional; conditions: U-251, 48 h; outline: as §2
# A2780S [28] = experiment: Cytotoxicity against human A2780S cells assessed as decrease in cell viability after 48 hrs by MTS assay; format: functional; outline: as §2
# [29] = Cytotoxicity against human A2780C/P cells assessed as decrease in cell viability after 48 hrs by MTS assay; format: functional; outline: as §2
# BT-474 [30] = experiment: Induction of disintegration of human BT474 cancer stem cell spheroids at 7.5 uM after 3 days by microscopic method; format: functional, cell-based
# Outline: (§3)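 BT474 stem-cell spheroids (ALDH1-sorted, formed over 6 days in Mammocult on ultra-low adhesion plates) exposed to 0, 7.5 or 20 µM for 3 days. Integrity was judged by light microscopy at ×10 against untreated spheroid wells.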
# BT-474 [31] = experiment: Induction of disintegration of human BT474 cancer stem cell spheroids at 20 uM after 3 days by microscopic method; format: functional, cell-based; outline: as §3
# DU-145 [32] = experiment: Cytotoxicity against human DU145 cells assessed as decrease in cell viability at 2 to 8 uM in presence of pan-caspase inhibitor Q-VD-OPh after 48 hrs by MTS assay; format: functional, cell-based
# Outline: (§4)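 DU145 or JIMT1 cells seeded for 24 h, then given 40 µM pan-caspase inhibitor along with varying compound concentrations. Incubation continued 48 h, then MTS (20% v/v) for 1–4 h, OD490 read. Values are blank-subtracted and relative to vehicle controls; mean ± SD.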
# JIMT-1 [33] = experiment: Cytotoxicity against human JIMT1 cells assessed as decrease in cell viability at 2 to 8 uM in presence of pan-caspase inhibitor Q-VD-OPh after 48 hrs by MTS assay; format: functional, cell-based; outline: as §4
# DU-145 [34] = experiment: Induction of morphological changes in human DU145 cells at 6 uM after 4 hrs by bright field microscopic method; format: functional, cell-based
# Outline: (§5)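 DU145 and JIMT1 grown in DMEM with 10% FBS and antibiotics, plated 24 h, then given 4–6 µM for 5–6 h (legend: 4 h). Ethidium homodimer-1 was added at 2 µM final, and cells were examined by bright-field and fluorescence microscopy at ×20. Controls: untreated cells, and 0.01% Triton X-100 for 10 min.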
# JIMT-1 [35] = experiment: Induction of morphological changes in human JIMT1 cells at 6 uM after 4 hrs by bright field microscopic method; format: functional, cell-based; outline: as §5
# DU-145 [36] = experiment: Membranolytic activity in human DU145 cells at 6 uM after 4 hrs by ethidium homodimer-1 staining-based fluorescence microscopic method; format: functional, cell-based; outline: as §5
# JIMT-1 [37] = experiment: Membranolytic activity in human JIMT1 cells at 6 uM after 4 hrs by ethidium homodimer-1 staining-based fluorescence microscopic method; format: functional, cell-based; outline: as §5
# [38] = Ratio of compound concentration showing <20% hemolysis in ovine erythrocytes to CC50 for human BT474 cells
# BT-474 [39] = experiment: Cytotoxicity against human BT474 cancer stem cell spheroids assessed as decrease in cell viability at 2 to 10 uM after 3 days by MTS assay
# BT-474 [40] = experiment: Cytotoxicity against human BT474 cancer stem cell spheroids assessed as cell viability at 20 uM after 3 days by MTS assay relative to control; conditions: BT-474, 72 h
# BT-474 [41] = experiment: Cytotoxicity against human BT474 cancer stem cell spheroids assessed as cell viability at 10 uM after 3 days by MTS assay relative to control; conditions: BT-474, 72 h
smiles,measurement,setting,value
CCCCCCCCCCCCCCCCOC[C@H](CO[C@@H]1O[C@H](CNCCCCCCCCCCCCN)[C@@H](O)[C@H](O)[C@H]1N)OC,CC50,JIMT-1 [1],3.4 µM
same,CC50,MDA-MB-231 [2],1.5 µM
same,CC50,BT-474 [3],1.6 µM
same,CC50,MIA PaCa-2 [4],4 µM
same,CC50,DU-145 [5],3.8 µM
same,CC50,PC-3 [6],2 µM
same,Activity,BT-474 [7],0%
same,Activity,PC-3 [8],0%
same,Activity,MIA PaCa-2 [9],0%
same,Activity,JIMT-1 [10],0%
same,Activity,DU-145 [11],0%
same,Activity,MDA-MB-231 [12],0%
same,Activity,MDA-MB-453 [13],>95%
same,Activity,MDA-MB-468 [14],>95%
same,Activity,MDA-MB-231 [15],>95%
same,Activity,BT-549 [16],>95%
same,Activity,Hs-578T [17],>95%
same,Activity,[18],0%
same,Activity,U-251 [19],0%
same,Activity,A2780S [20],0%
same,Activity,[21],0%
same,CC50,MDA-MB-453 [22],4 µM
same,CC50,MDA-MB-468 [23],2 µM
same,CC50,BT-549 [24],2.5 µM
same,CC50,Hs-578T [25],1.8 µM
same,CC50,[26],2.5 µM
same,CC50,U-251 [27],2.6 µM
same,CC50,A2780S [28],2.4 µM
same,CC50,[29],3.8 µM
same,Activity,BT-474 [30],Active
same,Activity,BT-474 [31],Active
same,Activity,DU-145 [32],Active
same,Activity,JIMT-1 [33],Active
same,Activity,DU-145 [34],Active
same,Activity,JIMT-1 [35],Active
same,Activity,DU-145 [36],inactive
same,Activity,JIMT-1 [37],inactive
same,Ratio,[38],15
same,Activity,BT-474 [39],Active
same,viability at 20 µM,BT-474 [40],0%
same,viability at 10 µM,BT-474 [41],2%
